The values below come from paper PMC4301071 (ACS Chemical Biology, 2014).

The target of test [1] is T1, JHDM1A (Homo sapiens, UniProt Q9Y2K7).
T1 sequence (Q9Y2K7 1-1162): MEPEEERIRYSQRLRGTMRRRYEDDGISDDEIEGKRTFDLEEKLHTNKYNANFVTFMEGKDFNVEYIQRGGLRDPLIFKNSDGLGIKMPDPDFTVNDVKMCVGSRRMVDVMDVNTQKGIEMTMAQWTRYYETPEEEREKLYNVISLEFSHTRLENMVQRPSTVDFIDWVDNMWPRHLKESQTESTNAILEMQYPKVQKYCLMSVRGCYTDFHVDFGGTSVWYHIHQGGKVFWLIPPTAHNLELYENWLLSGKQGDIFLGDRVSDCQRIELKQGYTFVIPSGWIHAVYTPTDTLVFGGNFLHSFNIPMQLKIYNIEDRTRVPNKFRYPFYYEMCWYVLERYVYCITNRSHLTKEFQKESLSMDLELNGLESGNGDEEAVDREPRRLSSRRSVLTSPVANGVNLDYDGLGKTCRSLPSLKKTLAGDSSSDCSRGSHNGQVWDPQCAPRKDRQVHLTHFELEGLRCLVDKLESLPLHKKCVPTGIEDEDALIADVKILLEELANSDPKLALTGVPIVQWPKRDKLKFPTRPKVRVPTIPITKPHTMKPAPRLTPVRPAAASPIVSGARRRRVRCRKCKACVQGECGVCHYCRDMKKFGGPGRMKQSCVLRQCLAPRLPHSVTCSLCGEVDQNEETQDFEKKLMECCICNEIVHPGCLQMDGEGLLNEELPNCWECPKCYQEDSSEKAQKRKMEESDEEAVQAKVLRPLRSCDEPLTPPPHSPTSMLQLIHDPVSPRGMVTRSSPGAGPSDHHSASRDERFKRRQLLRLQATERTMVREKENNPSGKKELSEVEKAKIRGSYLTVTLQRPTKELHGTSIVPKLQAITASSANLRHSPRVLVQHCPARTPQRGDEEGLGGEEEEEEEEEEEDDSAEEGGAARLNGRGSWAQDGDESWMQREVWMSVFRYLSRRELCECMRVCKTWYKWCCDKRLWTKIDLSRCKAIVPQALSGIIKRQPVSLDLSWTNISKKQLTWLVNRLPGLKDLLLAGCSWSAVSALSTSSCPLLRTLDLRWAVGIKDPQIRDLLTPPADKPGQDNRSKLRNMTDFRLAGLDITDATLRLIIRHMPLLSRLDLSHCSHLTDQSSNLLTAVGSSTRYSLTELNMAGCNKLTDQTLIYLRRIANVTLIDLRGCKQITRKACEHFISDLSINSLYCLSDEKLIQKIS
Description: Fluorescence polarization. Format: binding. (Polarisation of emitted light reports the rotation of a fluorescent probe.)

Test [2] addresses T1, JHDM1A. Description: Affinity pulldown of purified JHDM1A in the presence of HeLa histone proteins. Format: binding. The following applies: in the absence of UV irradiation. In outline:
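Acid-extracted HeLa histones were prepared by Triton lysis, then 0.2 N HCl overnight at 4 °C, then lyophilisation. Biotinylated peptide probe (20 μM) was loaded onto streptavidin magnetic beads for 30 min at 4 °C. Recombinant JHDM1A (5 μM) and equal amounts of histones were then added in 25 mM Tris, 100 mM NaCl, 5 μM NiCl2, pH 7.5, for 4 h at 4 °C. The 350 nm, 20 min UV step was omitted. Beads were washed in HEPES/1 M NaCl/1% Triton, then water.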

In a further test the target is JMJD1C/KDM3C (Homo sapiens, UniProt Q15652). As to the kind of experiment: Affinity pulldown from HeLa nuclear lysate, spectral count of JMJD1C/KDM3C. The test is classed as binding. The following applies: HeLa nuclear extract. In outline:
(§1)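 HeLa cells were grown in DMEM with 10% FCS and 1% penicillin/streptomycin at 37 °C, 5% CO2. Nuclei were prepared by hypotonic swelling and douncing, extracted in 0.4 M NaCl/20% glycerol buffer, and dialysed into 20 mM HEPES, 100 mM KCl, 2 mM MgCl2, pH 7.9. Streptavidin bead pulldowns used 2 mL lysate, and a no-probe control was included. Bead-bound material was washed, reduced with 4 mM DTT, alkylated with 14 mM iodoacetamide, trypsin-digested on the beads overnight at 37 °C, and run on nanoLC-LTQ/Orbitrap. Searches used human UniProt at 1% FDR, with spectral-count quantification.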

The target in test [3] is T2, JMJD2A/KDM4A (Homo sapiens, UniProt O75164).
T2 sequence (O75164 2-1064): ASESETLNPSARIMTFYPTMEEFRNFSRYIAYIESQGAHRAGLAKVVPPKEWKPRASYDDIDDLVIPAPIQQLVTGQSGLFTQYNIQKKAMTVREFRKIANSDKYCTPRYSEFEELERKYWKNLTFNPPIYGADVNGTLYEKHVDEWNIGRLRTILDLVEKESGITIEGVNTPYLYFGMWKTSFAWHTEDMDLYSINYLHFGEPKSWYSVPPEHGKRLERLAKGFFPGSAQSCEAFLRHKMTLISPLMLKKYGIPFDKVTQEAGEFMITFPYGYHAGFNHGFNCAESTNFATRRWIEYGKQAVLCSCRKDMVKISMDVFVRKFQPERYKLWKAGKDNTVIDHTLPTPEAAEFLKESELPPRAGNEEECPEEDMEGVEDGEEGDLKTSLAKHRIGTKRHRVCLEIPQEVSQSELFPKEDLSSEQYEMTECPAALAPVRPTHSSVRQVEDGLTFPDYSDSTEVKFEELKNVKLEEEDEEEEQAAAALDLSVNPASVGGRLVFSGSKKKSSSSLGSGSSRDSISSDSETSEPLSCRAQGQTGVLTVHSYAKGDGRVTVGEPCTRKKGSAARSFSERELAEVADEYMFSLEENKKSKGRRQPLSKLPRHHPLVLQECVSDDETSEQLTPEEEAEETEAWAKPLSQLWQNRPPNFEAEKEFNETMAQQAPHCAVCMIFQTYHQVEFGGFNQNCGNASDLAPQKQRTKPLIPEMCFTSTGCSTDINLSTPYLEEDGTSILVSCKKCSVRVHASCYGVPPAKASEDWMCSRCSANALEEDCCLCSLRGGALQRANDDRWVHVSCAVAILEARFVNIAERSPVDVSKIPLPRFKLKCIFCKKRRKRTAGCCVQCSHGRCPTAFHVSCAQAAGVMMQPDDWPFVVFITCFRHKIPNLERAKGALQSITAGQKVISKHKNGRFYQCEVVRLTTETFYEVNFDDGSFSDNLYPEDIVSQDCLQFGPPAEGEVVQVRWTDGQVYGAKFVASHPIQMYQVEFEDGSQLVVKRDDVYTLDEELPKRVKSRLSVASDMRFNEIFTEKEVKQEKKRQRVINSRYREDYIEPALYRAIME
Description: Affinity pulldown from HeLa nuclear lysate, spectral count of JMJD2A/KDM4A. Format: binding. The following applies: HeLa nuclear extract, 20 μM probe 6.

For test [4], the system named is JMJD2A/KDM4A. Described as above. The test is classed as binding, human. Particulars: HeLa nuclear extract, 20 μM probe 6, recombinant KDM4A spiked in at 25 nM.
For a further test, the target named is PHF8/KDM7A (Homo sapiens, UniProt Q9UPP1). As to the kind of experiment: Affinity pulldown from HeLa nuclear lysate, spectral count of PHF8/KDM7A. Format: binding. The following applies: HeLa nuclear extract. In outline: as §1
Another test deals with CHD8 (Homo sapiens, UniProt Q9HCK8). Description: Affinity pulldown from HeLa nuclear lysate, spectral count of CHD8. The test is classed as binding. Particulars: HeLa nuclear extract. In outline:
as §1

In another test the target is CHD7 (Homo sapiens, UniProt Q9P2D1). Description: Affinity pulldown from HeLa nuclear lysate, spectral count of CHD7. The test is classed as binding. The following applies: HeLa nuclear extract. In outline: as §1
The test system of the next test is HDAC1/2. As to the kind of experiment: Affinity pulldown from HeLa nuclear lysate, spectral count of HDAC1/2. Format: binding, human. The following applies: HeLa nuclear extract. An outline of the steps: as §1
The mark [5] stands for this setting: 20 μM probe 6, recombinant KDM4A spiked in at 25 nM.

*1 amine or outer side, *2 acyl side, *3 side chain or, on linkers, in order; H or OH if unused. Where a SMILES comes first, the peptide text is derived from it. [ ]: non-standard residue; d: D form. The star is where a group is joined. X1 = CN(CCCC[C@H](N[*:1])C(=O)[*:2])CCCCN(O)C(=O)/C=C/C(=O)O; Biotin = O=C1N[C@H]2[C@H](CS[C@H]2CCCCC(=O)*)N1; Bpa = N[C@@H](Cc1ccc(C(=O)c2ccccc2)cc1)C(=O)O; PEG4 = NCCOCCOCCOCCOCCC(=O)O

Chain of PHF8/KDM7A (Q9UPP1 whole entry): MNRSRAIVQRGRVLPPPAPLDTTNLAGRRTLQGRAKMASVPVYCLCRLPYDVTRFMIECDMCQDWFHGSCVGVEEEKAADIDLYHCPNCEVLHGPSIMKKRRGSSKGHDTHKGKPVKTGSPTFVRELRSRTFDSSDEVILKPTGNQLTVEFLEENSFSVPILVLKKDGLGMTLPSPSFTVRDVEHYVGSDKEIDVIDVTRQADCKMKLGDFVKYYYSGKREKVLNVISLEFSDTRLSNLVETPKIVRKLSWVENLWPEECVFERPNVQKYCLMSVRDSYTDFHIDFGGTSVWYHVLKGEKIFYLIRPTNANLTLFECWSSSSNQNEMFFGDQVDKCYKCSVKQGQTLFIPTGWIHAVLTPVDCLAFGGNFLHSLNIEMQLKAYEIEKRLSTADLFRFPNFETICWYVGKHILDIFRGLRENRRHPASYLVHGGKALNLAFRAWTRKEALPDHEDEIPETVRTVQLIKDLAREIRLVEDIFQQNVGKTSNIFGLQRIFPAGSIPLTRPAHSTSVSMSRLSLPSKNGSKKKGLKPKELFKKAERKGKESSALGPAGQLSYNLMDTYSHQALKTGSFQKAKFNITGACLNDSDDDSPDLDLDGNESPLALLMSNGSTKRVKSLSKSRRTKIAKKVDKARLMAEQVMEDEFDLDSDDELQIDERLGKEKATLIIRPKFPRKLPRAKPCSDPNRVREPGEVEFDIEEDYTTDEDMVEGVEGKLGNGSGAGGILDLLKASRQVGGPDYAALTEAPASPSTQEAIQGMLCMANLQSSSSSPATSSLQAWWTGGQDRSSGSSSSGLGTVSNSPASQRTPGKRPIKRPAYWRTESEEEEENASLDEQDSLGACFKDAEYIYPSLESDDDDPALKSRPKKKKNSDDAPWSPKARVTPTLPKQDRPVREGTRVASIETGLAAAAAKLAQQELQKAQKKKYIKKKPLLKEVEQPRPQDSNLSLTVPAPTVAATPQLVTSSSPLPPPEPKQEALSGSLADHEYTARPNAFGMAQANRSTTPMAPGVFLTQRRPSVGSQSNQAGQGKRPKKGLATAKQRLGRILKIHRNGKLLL
Chain of CHD7 (Q9P2D1 whole entry): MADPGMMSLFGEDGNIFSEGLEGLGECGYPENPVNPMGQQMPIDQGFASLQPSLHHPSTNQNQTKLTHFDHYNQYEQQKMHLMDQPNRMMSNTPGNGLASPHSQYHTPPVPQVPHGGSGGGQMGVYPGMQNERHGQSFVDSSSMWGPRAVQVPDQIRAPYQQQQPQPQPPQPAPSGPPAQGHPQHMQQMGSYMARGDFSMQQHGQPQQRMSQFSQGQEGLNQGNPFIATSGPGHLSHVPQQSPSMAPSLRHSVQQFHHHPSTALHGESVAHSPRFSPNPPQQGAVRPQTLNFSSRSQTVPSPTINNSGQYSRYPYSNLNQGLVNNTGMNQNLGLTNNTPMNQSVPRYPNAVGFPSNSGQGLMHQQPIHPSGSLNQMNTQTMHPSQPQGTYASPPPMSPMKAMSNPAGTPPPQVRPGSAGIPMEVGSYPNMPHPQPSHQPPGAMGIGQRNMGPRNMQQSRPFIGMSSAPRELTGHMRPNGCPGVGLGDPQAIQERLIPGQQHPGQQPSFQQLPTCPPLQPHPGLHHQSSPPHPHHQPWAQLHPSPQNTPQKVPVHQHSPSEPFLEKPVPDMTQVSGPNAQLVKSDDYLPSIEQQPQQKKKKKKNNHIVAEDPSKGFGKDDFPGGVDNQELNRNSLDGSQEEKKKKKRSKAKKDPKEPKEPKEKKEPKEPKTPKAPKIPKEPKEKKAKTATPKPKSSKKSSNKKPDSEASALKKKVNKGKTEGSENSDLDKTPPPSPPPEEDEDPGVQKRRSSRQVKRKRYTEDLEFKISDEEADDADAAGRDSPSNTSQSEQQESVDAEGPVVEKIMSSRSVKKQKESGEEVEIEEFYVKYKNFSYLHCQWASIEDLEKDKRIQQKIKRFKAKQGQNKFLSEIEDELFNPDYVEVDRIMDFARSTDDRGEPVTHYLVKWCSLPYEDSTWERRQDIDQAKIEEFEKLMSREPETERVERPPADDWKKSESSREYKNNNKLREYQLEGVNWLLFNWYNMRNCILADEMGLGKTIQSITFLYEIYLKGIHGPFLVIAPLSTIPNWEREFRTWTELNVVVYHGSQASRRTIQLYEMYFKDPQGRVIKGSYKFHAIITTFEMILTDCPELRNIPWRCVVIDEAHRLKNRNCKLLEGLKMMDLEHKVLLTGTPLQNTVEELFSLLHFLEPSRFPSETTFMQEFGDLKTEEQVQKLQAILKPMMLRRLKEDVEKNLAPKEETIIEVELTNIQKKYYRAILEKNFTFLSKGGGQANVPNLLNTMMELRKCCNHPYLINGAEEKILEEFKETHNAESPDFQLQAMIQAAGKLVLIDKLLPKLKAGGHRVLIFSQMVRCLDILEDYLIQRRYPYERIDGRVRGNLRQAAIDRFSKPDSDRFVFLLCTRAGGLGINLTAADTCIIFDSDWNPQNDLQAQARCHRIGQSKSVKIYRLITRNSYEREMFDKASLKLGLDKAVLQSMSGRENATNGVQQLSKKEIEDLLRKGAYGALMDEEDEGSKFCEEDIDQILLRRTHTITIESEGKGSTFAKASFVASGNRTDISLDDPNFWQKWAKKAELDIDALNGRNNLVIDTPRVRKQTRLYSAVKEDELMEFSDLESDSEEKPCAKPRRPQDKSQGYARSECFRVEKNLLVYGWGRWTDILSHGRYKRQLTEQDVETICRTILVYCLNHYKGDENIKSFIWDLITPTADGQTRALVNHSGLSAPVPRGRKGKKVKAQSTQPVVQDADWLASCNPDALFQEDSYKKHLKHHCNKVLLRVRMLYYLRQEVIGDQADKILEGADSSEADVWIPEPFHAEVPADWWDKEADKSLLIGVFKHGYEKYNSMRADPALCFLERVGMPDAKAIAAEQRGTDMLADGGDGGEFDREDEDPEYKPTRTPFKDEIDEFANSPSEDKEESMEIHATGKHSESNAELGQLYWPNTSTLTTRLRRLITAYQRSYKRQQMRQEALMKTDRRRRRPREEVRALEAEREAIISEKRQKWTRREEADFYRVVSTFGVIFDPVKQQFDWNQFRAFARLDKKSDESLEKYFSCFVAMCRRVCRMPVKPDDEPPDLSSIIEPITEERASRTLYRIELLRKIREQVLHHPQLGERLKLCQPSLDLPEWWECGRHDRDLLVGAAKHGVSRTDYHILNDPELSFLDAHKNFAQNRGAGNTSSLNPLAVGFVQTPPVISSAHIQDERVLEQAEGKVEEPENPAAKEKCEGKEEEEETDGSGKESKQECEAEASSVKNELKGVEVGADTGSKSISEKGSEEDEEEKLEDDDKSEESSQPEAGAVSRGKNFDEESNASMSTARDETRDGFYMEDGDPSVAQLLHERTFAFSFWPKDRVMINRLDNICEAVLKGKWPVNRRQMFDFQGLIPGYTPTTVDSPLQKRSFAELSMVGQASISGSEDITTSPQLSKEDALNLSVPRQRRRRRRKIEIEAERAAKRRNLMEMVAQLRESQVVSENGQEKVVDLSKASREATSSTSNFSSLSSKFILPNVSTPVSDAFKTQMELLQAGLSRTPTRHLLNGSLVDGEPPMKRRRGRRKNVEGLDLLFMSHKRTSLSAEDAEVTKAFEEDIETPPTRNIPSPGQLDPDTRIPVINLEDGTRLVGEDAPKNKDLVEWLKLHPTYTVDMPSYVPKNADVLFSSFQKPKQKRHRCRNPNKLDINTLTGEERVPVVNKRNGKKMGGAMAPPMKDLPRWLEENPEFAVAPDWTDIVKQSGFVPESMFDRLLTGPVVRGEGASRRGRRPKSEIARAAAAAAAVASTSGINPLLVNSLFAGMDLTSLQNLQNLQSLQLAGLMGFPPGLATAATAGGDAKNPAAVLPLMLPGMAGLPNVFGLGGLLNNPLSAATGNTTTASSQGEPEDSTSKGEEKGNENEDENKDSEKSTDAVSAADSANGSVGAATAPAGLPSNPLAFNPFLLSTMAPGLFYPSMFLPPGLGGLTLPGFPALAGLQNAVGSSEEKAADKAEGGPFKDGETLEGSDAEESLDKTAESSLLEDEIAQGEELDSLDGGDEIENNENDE

Turning to `CC(C)[C@H](NC(=O)CNC(=O)CNC(=O)[C@@H](NC(=O)[C@H](Cc1ccc(C(=O)c2ccccc2)cc1)NC(=O)CCOCCOCCOCCOCCNC(=O)CCCC[C@@H]1SC[C@@H]2NC(=O)N[C@@H]21)[C@@H](C)O)C(=O)N[C@@H](CCCCN(C)CCCCN(O)C(=O)/C=C/C(=O)O)C(=O)N[C@@H](CCCCN)C(=O)N1CCC[C@H]1C(=O)N[C@@H](Cc1c[nH]cn1)C(=O)N[C@@H](CCCNC(=N)N)C(N)=O` [probe 6] ({Biotin-PEG4}-[Bpa]TGGV[X1]KPHR-NH2), the “fold increased affinity compared to nonfunctionalized native H3K36me2 histone 20mer peptide” value at JHDM1A [1] was around 2 fold. Besides, the “pulldown of JHDM1A” value at JHDM1A [2] is listed as “complete absence of JHDM1A”. Besides, the “spectral count, endogenous” value amounted to 6 on JMJD1C/KDM3C (20 μM probe 6); 0 at JMJD2A/KDM4A [3]; 1 at PHF8/KDM7A (20 μM probe 6); 2 on CHD8 (20 μM probe 6); 5 on CHD7 (20 μM probe 6); 8 in the test on HDAC1/2 (20 μM probe 6). For the same molecule, the “spectral count, spiked-in” value at JMJD1C/KDM3C (setting [5]) was 3; in the test with JMJD2A/KDM4A [4] it was 5; at PHF8/KDM7A (setting [5]), 1; at CHD8 (setting [5]), 3; on CHD7 (setting [5]) it was 1; with HDAC1/2 (setting [5]), 3.
